Only some compounds are listed: those with a hit (about 1.3% of all), similar ones and a draw of the others.
Tn7 DDE FP: disrupts Tn7 cyclic peptide binding to fibrin D-Dimer-E complex; P02675; FP displacement of FITC-Tn7 peptide from fibrin DD(E); 0% = median of compound wells per plate; inhibition, % at 8.3 µM; 370,000 tested, 0.13% active; AID 720508;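 active = inhibition above the mean of compounds falling within the control limits plus 3 SD of them, cut at about 14% in these data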
Target sequence (P02675 whole entry, looked up): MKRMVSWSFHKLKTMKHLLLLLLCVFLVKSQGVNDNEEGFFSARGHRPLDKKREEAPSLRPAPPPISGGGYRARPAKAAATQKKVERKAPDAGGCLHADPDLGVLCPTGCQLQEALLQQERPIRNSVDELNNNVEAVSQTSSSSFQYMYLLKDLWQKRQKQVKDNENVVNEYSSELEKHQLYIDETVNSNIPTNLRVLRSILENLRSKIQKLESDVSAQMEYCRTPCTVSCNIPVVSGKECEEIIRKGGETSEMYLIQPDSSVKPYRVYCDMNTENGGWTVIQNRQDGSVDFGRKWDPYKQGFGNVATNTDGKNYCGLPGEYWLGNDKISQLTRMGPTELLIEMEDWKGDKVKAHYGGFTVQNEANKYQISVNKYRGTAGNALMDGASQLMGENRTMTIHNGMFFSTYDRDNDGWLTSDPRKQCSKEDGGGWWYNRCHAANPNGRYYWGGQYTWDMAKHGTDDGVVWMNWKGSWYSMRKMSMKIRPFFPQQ
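assay system = human clot-derived fibrin DD(E) complex | quantity = Fibrin-DD(E) at 2 µM final | timing = 10 min preincubation, 3 h with tracer, room temperature | signal = fluorescence polarization | measure = percent inhibition | benchmarks = high control wells with 10 µM unlabelled Aha-Tn7 peptide (full inhibition) | replicates = singlicate testing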
CRFR2-BP ag: agonists of human CRF-binding protein/CRF-R2 receptor complex | HEK293 CRF-R2/CRF-BP, calcium dye fluorescence (FLIPR); percent of saturating CRF peptide response | activation, % at 13.2 µM | 350,000 tested, 0.46% active;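 active = activation of at least 50%, plus an integration ratio under a set limit after plate pattern correction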
CRFBP-R2 block: blocks CRF-induced signaling of the CRF-BP/CRF-R2 complex. inhibition, % at 11.8 µM. HEK293 CRF-R2/CRF-BP, CRF-induced calcium fluorescence. 350,000 tested, 0.59% active;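 active = inhibition of the ligand-induced calcium signal above about 50% at the single tested concentration, limit read from the data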
Tn6 DDE FP: disrupts Tn6 cyclic peptide binding to fibrin D-Dimer-E complex; P02675; Fibrin DD(E) TRITC-Tn6 fluorescence polarization displacement; inhibition, % at 8.3 µM; 370,000 tested, 0.21% active;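 active = inhibition above a per-campaign cutoff: mean of compounds within control limits plus 3 SD, cut at about 15% in these data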
Large screens that a line does not name were inactive; ! = not confirmed by another sample.

CCOC(=O)C(O)(c1ccc(NC(=S)NC(=O)c2ccc(Cl)cc2Cl)cc1)C(F)(F)F (stereo not given)	CRFR2-BP ag 148
CCN(CC)S(=O)(=O)c1ccc(NN=C(C#N)C#N)cc1	none
c1cncc(-c2ccc3n2Cc2cnnn2-c2ccccc2-3)c1	none (no result: CRFR2-BP ag, CRFBP-R2 block)
CC(=O)Nc1cc(C(=O)N2CCC3(CC2)OCCO3)ccc1S(=O)(=O)c1ccc(C)cc1	CRFBP-R2 block 98
CN(C)c1ccc(C(=O)N/N=C/C23CC[C@@H](O)CC2(O)CC[C@@H]2[C@@H]3CCC3(C)C(C4=CC(=O)OC4)CCC23O)cc1 (stereo not given in full)	CRFBP-R2 block 54
Cc1cc(/C=C2\C(=O)NC(=O)N(c3cccc(Br)c3)C2=O)c(C)n1C	CRFR2-BP ag 97
CCN(CC)c1ccc(N=Cc2c(O)n(Cc3ccccc3)c(=O)[nH]c2=O)cc1	CRFR2-BP ag 190!
CCOc1ccc(-n2c(O)c(C=Nc3ccc(N(CC)CC)cc3)c(=O)[nH]c2=O)cc1	CRFR2-BP ag 102
CCN(CC)c1ccc(/C=C/[N+](=O)[O-])cc1	CRFR2-BP ag 251
N#CC1=C(N)Oc2c(c(=O)sc3ccccc23)C1c1cccnc1 (stereo not given)	none
O=P(/C(=N/O)N1CCOCC1)(N1CCOCC1)N1CCOCC1	CRFBP-R2 block 55
O=C(CCl)Nc1nccs1	CRFBP-R2 block 62
CCOC(=O)C(NC(=O)C(Cc1ccc(N(CCCl)CCCl)cc1)NC(C)=O)C(C)C (stereo not given)	none
CC(C)(C)c1cc([N+](=O)[O-])cc(C(C)(C)C)c1O	CRFR2-BP ag 68, CRFBP-R2 block 63
Cc1cccc(N2C(=O)NC(=O)/C(=C\c3ccc(N4CCOCC4)cc3)C2=O)c1	CRFBP-R2 block 72
COC(=O)C1=C(c2ccccc2)C[C@@H]2CC[C@H]1N2C(=O)NCc1ccc(C(F)(F)F)cc1	none
O=C(NC(Cc1cnc[nH]1)C(=O)O)c1ccccc1 (stereo not given)	none
O=c1[nH]c(=S)n(Cc2ccc(F)cc2)c(O)c1C=NCc1cccnc1	none
COC(=O)C1=C(c2ccc3ccccc3c2)C[C@@H]2CC[C@H]1N2C(=O)NC1Cc2ccccc2C1	none
CN1C(=O)[C@@]23C[C@]4(c5c[nH]c6ccccc56)c5ccccc5N(S(=O)(=O)c5ccccc5)[C@@H]4N2C(=O)[C@@H]1SS3	none (no result: CRFR2-BP ag, CRFBP-R2 block)
CNC1(c2ccc(F)cc2)CCCCC1	CRFBP-R2 block 88
COc1ccc(CN(CCc2c[nH]c3ccccc23)Cc2ccc(OC)cc2)cc1	CRFBP-R2 block 63
COC(=O)C1(N(C)c2ccccc2)CCN(Cc2ccccc2)CC1	none (no result: CRFR2-BP ag, CRFBP-R2 block)
O=c1[nH]c(=O)n(C2CCCCC2)c(O)c1/C=C/C=Nc1ccccc1	CRFR2-BP ag 112
Cc1cc(/C=C2/C(=O)NC(=O)N(c3ccc(Br)cc3)C2=O)c(C)n1C	none
N/C(=N/[N+](=O)[O-])N1CCN(C(=O)c2ccc(Cl)cc2)CC1	none
COC(=O)C(Cc1ccc(N(CCCl)CCCl)cc1)N=Cc1ccccc1O (stereo not given)	CRFBP-R2 block 67
CCOC(=O)C(O)(c1ccc(NC(=S)NC(=O)c2ccc(Cl)cc2Cl)c(C)c1)C(F)(F)F (stereo not given)	CRFR2-BP ag 114
CC[n+]1c(/C=C/C=C/c2ccc(N(C)C)cc2)sc2ccccc21	Tn6 DDE FP 73
O=C(c1ccccc1F)c1cn(CC(=O)N2CCCCC2)c2ccccc12	none
COc1ccc(Cn2c(O)c(/C=N/NC(=O)c3ccccc3)c(=O)[nH]c2=O)cc1	CRFBP-R2 block 55
CC(C)(C)P(=O)(N1CCOCC1)N1CCOCC1	none
CN1C(=O)C(=Cc2ccc(N3CCCCC3)o2)C(=O)N(C)C1=S	CRFR2-BP ag 133
O=C(Nc1nccs1)C(Cl)(Cl)Cl	none
O=C1NC(=O)N(CCNc2ncc(C(F)(F)F)cc2Cl)C(=O)C1/C=N/OCc1c(F)cccc1Cl (stereo not given)	CRFBP-R2 block 62
Cc1cc(C)cc(N2C(=O)/C(=C\c3ccc(N4CCN(C)CC4)o3)C(=O)NC2=S)c1	CRFR2-BP ag 57
O=[N+]([O-])c1ccc(-[n+]2c(-c3ccccc3)cc(-c3ccccc3)cc2-c2ccccc2)cc1	CRFR2-BP ag 69
CCCCCCC(=O)c1c(O)n(-c2ccccc2OC)c(=O)[nH]c1=O (tested in a mixture with another compound)	none
COc1ccccc1N1CCN(CCc2ccccc2)CC1	none
FC(F)(F)c1ccc(-c2ccc3c(c2)CNCc2cnnn2-3)cc1	none (no result: CRFR2-BP ag, CRFBP-R2 block)
O=c1c2ccccc2nc(N2CCCC2)n1-c1ccc(Cl)cc1	CRFBP-R2 block 64
CCN(CC)c1ccc(/C=C2\C(=O)NC(=S)N(C)C2=O)o1	CRFR2-BP ag 58
CN1CCN(c2nc([N+](=O)[O-])nn2C)CC1	none
CC(C)NC1(c2ccccc2)CCCCC1	none (no result: CRFR2-BP ag, CRFBP-R2 block)
COC(=O)[C@@H]1N=C(c2ccc(OC)cc2)O[C@]12C(=O)N(Cc1ccc(OC)cc1)c1ccccc12	none (no result: CRFR2-BP ag, CRFBP-R2 block)
CN(c1ccccc1)P(=O)(N1CC1)N1CC1	CRFBP-R2 block 54
O=C([O-])c1ccc(-[n+]2c(-c3ccccc3)cc(-c3ccccc3)cc2-c2ccccc2)cc1	none
CCN(CC)CCN=C(C)c1c(O)n(-c2ccccc2OC)c(=O)[nH]c1=O	CRFBP-R2 block 87
O=C(Nc1cccc(Br)c1)c1c(O)c2c(n(Cc3ccccc3)c1=O)CCCC2	none
Cn1c(O)c(C=NCCCCCCCCCCC(=O)O)c(=O)n(C)c1=O	none
CCN(CC)c1ccc(N=Cc2c(O)n(-c3ccccc3)c(=O)[nH]c2=O)cc1	none
CC(=O)Nc1cc(C(=O)N2CCC3(CC2)OCCO3)ccc1S(=O)(=O)c1ccc(Cl)cc1	none
COc1ccc(Cn2c(O)c(/C=N/NC(=O)c3ccncc3)c(=O)[nH]c2=O)cc1	none
CCN(CC)c1ccc(C=C2C(=O)N(C)C(=S)N(C)C2=O)o1	CRFR2-BP ag 88
Cc1ccc(/C=C2\C(=O)NC(=S)N(c3ccc(F)cc3)C2=O)o1	none
Cc1cc(C(=O)Nc2ccc3c(c2)OCCO3)nn1C(C)(C)C	CRFBP-R2 block 82
CCOP(=O)(OCC)c1ccc(O)cc1	none
COc1ccc(-n2c(O)c(/C=C/C=Nc3ccccc3)c(=O)[nH]c2=O)cc1	CRFR2-BP ag 105
O=c1[nH]c(=O)n(-c2ccccc2)c(O)c1/C=C/C=Nc1ccccc1	none
CC(C)(C)NC(=S)N1CCn2cccc2C1c1cccnc1 (stereo not given)	none
COC(=O)C1=C(c2ccc(C(C)=O)cc2)C[C@@H]2CC[C@H]1N2C(=O)NCc1ccc(C(F)(F)F)cc1	CRFR2-BP ag 68 (no result: Tn7 DDE FP, Tn6 DDE FP)
Cc1ccc(-n2c(O)c(/C=C/C=Nc3ccccc3)c(=O)[nH]c2=O)cc1	CRFR2-BP ag 53
N#CC(C#N)=NNc1ccc(-n2ccc(C(F)(F)F)n2)cc1	CRFR2-BP ag 53
Cc1cc(C)n(-c2ccc(NN=C(C#N)C#N)cc2)n1	CRFR2-BP ag 53
CC(=O)NCC1=C(c2cccc3ccccc23)C[C@@H]2CC[C@H]1N2Cc1ccco1	none
Cc1cc(OC(=O)N(C)C)n(-c2ccccc2)n1	none

Source: PubChem BioAssay (several laboratories)
